In ChEMBL document CHEMBL1141273, “Epicoccins A-D, epipolythiodioxopiperazines from a Cordyceps-colonizing isolate of Epicoccum nigrum” (2007):
Calls of active or inactive are those of the source. No cut-off for these calls is given here.

Legend:
Enterococcus faecalis = assay: Antimicrobial activity against Enterococcus faecalis ATCC 19433 at 100 ug/disk after 24 hrs; format: functional, organism-based
Method in brief: (§1)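 Bacteria grown on Mueller-Hinton agar. Paper disks (6 mm) bearing 100 µg compound placed on the agar. Plates incubated at 37 °C for 24 h and examined for a zone of inhibition.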

Bacillus subtilis = assay: Antimicrobial activity against Bacillus subtilis ATCC 6633 at 100 ug/disk after 24 hrs; settings: for zone of inhibition at 100 µg/disc: ATCC 6633, 24 h, read-out: IZ
Aspergillus fumigatus = assay: Antifungal activity against Aspergillus fumigatus ATCC 10894 at 100 ug/disk after 24 hrs; format: functional, organism-based
Staphylococcus aureus = assay: Antimicrobial activity against Staphylococcus aureus ATCC 6538 at 100 ug/disk after 24 hrs; format: functional, organism-based; method in brief: as §1
Geotrichum candidum = assay: Antifungal activity against Geotrichum candidum AS2.498 at 100 ug/disk after 24 hrs; format: functional, organism-based
Streptococcus mutans = assay: Antimicrobial activity against Streptococcus mutans ATCC 25175 at 100 ug/disk after 24 hrs; format: functional, organism-based; method in brief: as §1
Candida albicans = assay: Antifungal activity against Candida albicans ATCC 10231 at 100 ug/disk after 24 hrs; format: functional, organism-based
Micrococcus luteus = assay: Antimicrobial activity against Sarcina lutea CMCC B28001 at 100 ug/disk after 24 hrs; format: functional, organism-based; method in brief: as §1

SMILES	Activity (Enterococcus faecalis)	Activity (Bacillus subtilis)	Activity (Aspergillus fumigatus)	Activity (Staphylococcus aureus)	Activity (Geotrichum candidum)	Activity (Streptococcus mutans)	Activity (Candida albicans)	Activity (Micrococcus luteus)	zone of inhibition at 100 µg/disc (Bacillus subtilis) [mm]
O=C1C[C@@H]2SS[C@@]34C[C@@H]1[C@@H]([C@H]2O)N3C(=O)[C@@]12C[C@H]3C(=O)C[C@H](SS1)[C@H](O)[C@H]3N2C4=O	inactive	inactive	inactive	inactive	inactive	inactive	inactive	inactive	–
O=C(O)c1cn(C2CC2)c2cc(N3CCNCC3)c(F)cc2c1=O [CIPROFLOXACIN]	–	–	–	–	–	–	–	–	28
O=C1C[C@@H]2SS[C@@]34C[C@@H]1[C@@H]([C@H]2O)N3C(=O)[C@@]12C[C@H]3C(=O)[C@H](S1)[C@H](O)[C@H](O)[C@H]3N2C4=O	inactive	inactive	inactive	inactive	inactive	inactive	inactive	inactive	–
O=C1C[C@@H]2S[C@@]34C[C@@H]1[C@@H]([C@H]2O)N3C(=O)[C@@]12C[C@H]3C(=O)C[C@H](S1)[C@H](O)[C@H]3N2C4=O	inactive	inactive	inactive	inactive	inactive	inactive	inactive	inactive	–
O=C1C[C@H]2SS[C@@]34C[C@@H]1[C@@H]([C@H]2O)N3C(=O)[C@@]12C[C@H]3C(=O)C[C@@H](S1)[C@H](O)[C@H]3N2C4=O [EPICOCCIN A]	inactive	–	inactive	inactive	inactive	inactive	inactive	inactive	12
